Activity calls are given as the source filed them. The rule behind the calls is not given here.
Key:
[1] = target: T1, 5-hydroxytryptamine receptor 7 (Homo sapiens, UniProt P34969); experiment: Displacement of [3H]5-HT from human 5-HT7 receptor expressed in HEK293 cells after 30 mins by microbeta counting analysis; assay type: cell-based
[2] = target: T2, 5-hydroxytryptamine receptor 1A (Homo sapiens) (UniProt P08908); experiment: Displacement of [3H]-8-OH-DPAT from human recombinant 5-HT1A receptor expressed in HEK293 cells at 1 uM by scintillation counting analysis relative to control; assay type: cell-based
T2 sequence (whole entry): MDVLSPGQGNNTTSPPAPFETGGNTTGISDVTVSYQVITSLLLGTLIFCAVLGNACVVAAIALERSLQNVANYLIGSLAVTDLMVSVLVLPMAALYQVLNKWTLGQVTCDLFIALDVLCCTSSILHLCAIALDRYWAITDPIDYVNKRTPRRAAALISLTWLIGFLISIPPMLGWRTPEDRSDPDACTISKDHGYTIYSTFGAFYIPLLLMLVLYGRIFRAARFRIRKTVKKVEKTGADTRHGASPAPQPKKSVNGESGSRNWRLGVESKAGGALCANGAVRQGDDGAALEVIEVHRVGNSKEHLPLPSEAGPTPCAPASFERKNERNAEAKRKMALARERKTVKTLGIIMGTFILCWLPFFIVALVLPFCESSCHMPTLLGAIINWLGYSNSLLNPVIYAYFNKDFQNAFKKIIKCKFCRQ

[3] = target: 5-hydroxytryptamine receptor 1B (Homo sapiens) (UniProt P28222); experiment: Binding affinity to recombinant human 5-HT1B receptor expressed in CHO cells at 1 uM by radioligand displacement assay relative to control; assay type: cell-based
[4] = target: 5-hydroxytryptamine receptor 1D (Rattus norvegicus) (UniProt P28565); experiment: Binding affinity to rat recombinant 5-HT1D receptor expressed in CHO cells at 1 uM by radioligand displacement assay relative to control; assay type: cell-based
[5] = target: 5-hydroxytryptamine receptor 2A (Homo sapiens) (UniProt P28223); experiment: Binding affinity to human recombinant 5-HT2A receptor expressed in HEK293 cells at 1 uM by radioligand displacement assay relative to control; assay type: cell-based
[6] = target: 5-hydroxytryptamine receptor 2B (Homo sapiens) (UniProt P41595); experiment: Binding affinity to human recombinant 5-HT2B receptor expressed in CHO cells at 1 uM by radioligand displacement assay relative to control; assay type: cell-based
[7] = target: T3, 5-hydroxytryptamine receptor 2C (Homo sapiens) (UniProt P28335); experiment: Binding affinity to human recombinant 5-HT2C receptor expressed in HEK293 cells at 1 uM after 30 mins by radioligand displacement assay relative to control; assay type: cell-based
T3 sequence (whole entry): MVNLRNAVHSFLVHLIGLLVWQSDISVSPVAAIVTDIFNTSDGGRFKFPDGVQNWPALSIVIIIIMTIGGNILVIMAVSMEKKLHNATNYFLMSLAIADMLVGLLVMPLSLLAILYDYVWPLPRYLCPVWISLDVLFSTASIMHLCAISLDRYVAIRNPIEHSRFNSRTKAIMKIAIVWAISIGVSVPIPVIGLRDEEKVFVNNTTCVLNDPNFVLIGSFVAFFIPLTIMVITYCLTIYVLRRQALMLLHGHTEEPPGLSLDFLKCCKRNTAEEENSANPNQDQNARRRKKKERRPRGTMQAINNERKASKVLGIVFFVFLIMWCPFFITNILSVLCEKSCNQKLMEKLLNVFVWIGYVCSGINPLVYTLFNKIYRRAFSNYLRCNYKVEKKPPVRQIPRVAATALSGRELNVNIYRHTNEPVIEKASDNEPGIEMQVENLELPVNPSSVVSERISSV

[8] = target: T4, 5-hydroxytryptamine receptor 3A (Homo sapiens) (UniProt P46098); experiment: Binding affinity to human 5-HT3 receptor at 1 uM by radioligand displacement assay relative to control
T4 sequence (whole entry): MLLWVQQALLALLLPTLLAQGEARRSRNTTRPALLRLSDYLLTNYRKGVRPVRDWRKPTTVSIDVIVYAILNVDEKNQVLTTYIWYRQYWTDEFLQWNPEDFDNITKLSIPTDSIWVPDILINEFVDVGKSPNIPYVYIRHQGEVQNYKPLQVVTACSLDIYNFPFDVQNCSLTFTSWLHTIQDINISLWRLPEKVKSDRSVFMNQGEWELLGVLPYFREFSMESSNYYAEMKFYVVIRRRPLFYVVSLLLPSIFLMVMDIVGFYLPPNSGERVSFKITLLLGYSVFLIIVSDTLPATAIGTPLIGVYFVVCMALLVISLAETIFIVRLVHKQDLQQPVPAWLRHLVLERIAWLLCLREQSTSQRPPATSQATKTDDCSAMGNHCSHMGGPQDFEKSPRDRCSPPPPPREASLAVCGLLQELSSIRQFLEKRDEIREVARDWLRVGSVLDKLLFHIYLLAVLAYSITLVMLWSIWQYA

[9] = target: 5-hydroxytryptamine receptor 4 (Homo sapiens) (UniProt Q13639); experiment: Binding affinity to human recombinant 5-HT4E receptor expressed in CHO cells at 1 uM after 30 mins by radioligand displacement assay relative to control; assay type: cell-based
[10] = target: 5-hydroxytryptamine receptor 5A (Homo sapiens) (UniProt P47898); experiment: Displacement of [3H]LSD from human recombinant 5-HT5A receptor expressed in HEK293 cells at 1 uM after 120 mins by scintillation counting analysis relative to control; assay type: cell-based
[11] = target: 5-hydroxytryptamine receptor 6 (Homo sapiens) (UniProt P50406); experiment: Binding affinity to human recombinant 5-HT6 receptor expressed in CHO cells at 1 uM after 30 mins by radioligand displacement assay relative to control; assay type: cell-based
[12] = target: T1, 5-hydroxytryptamine receptor 7; experiment: Binding affinity to human recombinant 5-HT7 receptor expressed in CHO cells after 30 mins by radioligand displacement assay; assay type: cell-based
In short: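 Membranes from receptor-expressing cells harvested at 80% confluence, homogenised and pelleted at 48,000 × g for 90 min, then protein-quantified by Bradford. Competition with 5 nmol/L [3H]5-HT and test compound for 30 min at 25 °C in 50 mM Tris-HCl pH 7.4 containing pargyline, 4 mmol/L CaCl2 and 0.05% ascorbic acid. Non-specific binding measured with excess cold 5-HT; bound radioligand separated by filtration. Ki derived from IC50 by Cheng-Prusoff; mean of four determinations in duplicate.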

[13] = target: T1, 5-hydroxytryptamine receptor 7; experiment: Antagonist activity at human 5-HT7 receptor expressed in CHO cells assessed as residual 5-HT-stimulated cAMP accumulation at 1 uM relative to control
[14] = target: T1, 5-hydroxytryptamine receptor 7; experiment: Antagonist activity at human 5-HT7 receptor expressed in CHO cells assessed as inhibition of 5-HT-stimulated cAMP accumulation by Cheng-Prusoff method; assay type: functional, cell-based
[15] = target: T1, 5-hydroxytryptamine receptor 7; experiment: Displacement of [3H]5-HT from human 5-HT7 receptor expressed in HEK293 cells at 10^-5 mol/L after 30 mins by microbeta counting analysis; assay type: cell-based
In short: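 Membranes incubated 30 min at 25 °C with 5 nmol/L [3H]5-HT in 50 mM Tris-HCl pH 7.4 containing pargyline, CaCl2 and ascorbic acid, with the test compound at a single fixed concentration. Non-specific binding with 100 µM cold 5-HT; separation by filtration; result reported as % displacement.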

[16] = target: T1, 5-hydroxytryptamine receptor 7; experiment: Displacement of [3H]5-HT from human 5-HT7 receptor expressed in HEK293 cells at 10^-7 mol/L after 30 mins by microbeta counting analysis; assay type: cell-based
[17] = target: T1, 5-hydroxytryptamine receptor 7; experiment: Agonist activity at human 5-HT7 receptor expressed in CHO cells assessed as stimulation of cAMP accumulation up to 10^-5 M; assay type: functional, cell-based
[18] = target: T1, 5-hydroxytryptamine receptor 7; experiment: Antagonist activity at human 5-HT7 receptor expressed in CHO cells assessed as inhibition of 5-HT-stimulated cAMP accumulation; assay type: functional, cell-based

5-hydroxytryptamine receptor 2B (Homo sapiens), sequence (P41595 whole entry): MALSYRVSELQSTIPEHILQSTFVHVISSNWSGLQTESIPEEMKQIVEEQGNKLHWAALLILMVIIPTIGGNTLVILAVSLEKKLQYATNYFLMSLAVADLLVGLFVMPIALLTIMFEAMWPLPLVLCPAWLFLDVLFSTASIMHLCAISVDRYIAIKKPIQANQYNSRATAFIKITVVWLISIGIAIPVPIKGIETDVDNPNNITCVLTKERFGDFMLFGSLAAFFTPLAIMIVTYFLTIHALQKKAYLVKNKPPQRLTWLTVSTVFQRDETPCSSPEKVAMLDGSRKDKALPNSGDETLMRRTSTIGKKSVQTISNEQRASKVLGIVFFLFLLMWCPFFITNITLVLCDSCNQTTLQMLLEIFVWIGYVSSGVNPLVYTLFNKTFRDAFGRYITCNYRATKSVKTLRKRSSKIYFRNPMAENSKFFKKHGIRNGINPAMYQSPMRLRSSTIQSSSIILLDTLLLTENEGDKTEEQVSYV
5-hydroxytryptamine receptor 5A (Homo sapiens), sequence (P47898 whole entry): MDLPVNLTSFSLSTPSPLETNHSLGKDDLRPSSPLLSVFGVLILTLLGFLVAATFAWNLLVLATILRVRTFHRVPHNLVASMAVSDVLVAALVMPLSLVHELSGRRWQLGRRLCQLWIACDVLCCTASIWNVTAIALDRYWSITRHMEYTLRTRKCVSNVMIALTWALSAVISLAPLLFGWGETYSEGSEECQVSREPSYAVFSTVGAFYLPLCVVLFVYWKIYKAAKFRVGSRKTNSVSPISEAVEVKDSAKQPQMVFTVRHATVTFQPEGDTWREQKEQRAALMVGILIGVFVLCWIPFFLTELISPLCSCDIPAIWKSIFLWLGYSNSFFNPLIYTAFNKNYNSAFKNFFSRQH
5-hydroxytryptamine receptor 1B (Homo sapiens), sequence (P28222 whole entry): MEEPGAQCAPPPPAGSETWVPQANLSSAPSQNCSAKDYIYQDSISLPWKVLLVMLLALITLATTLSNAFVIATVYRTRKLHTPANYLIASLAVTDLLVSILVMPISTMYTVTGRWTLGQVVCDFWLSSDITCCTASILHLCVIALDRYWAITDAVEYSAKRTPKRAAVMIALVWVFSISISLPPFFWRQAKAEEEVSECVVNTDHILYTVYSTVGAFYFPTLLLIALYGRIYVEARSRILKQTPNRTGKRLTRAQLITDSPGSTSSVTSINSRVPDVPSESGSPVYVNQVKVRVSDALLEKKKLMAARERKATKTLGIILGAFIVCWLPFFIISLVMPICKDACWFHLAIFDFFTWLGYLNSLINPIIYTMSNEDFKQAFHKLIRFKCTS
5-hydroxytryptamine receptor 4 (Homo sapiens), sequence (Q13639 whole entry): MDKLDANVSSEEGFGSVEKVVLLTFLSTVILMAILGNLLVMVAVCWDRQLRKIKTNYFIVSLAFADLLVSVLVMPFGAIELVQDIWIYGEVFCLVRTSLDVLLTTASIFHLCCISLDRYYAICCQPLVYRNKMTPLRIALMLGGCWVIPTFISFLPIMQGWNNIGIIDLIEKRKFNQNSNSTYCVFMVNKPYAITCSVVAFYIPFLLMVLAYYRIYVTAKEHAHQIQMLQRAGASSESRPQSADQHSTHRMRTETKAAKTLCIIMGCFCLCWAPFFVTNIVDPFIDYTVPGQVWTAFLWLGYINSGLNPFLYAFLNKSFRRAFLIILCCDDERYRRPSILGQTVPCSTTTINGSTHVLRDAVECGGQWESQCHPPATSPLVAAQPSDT
5-hydroxytryptamine receptor 6 (Homo sapiens), sequence (P50406 whole entry): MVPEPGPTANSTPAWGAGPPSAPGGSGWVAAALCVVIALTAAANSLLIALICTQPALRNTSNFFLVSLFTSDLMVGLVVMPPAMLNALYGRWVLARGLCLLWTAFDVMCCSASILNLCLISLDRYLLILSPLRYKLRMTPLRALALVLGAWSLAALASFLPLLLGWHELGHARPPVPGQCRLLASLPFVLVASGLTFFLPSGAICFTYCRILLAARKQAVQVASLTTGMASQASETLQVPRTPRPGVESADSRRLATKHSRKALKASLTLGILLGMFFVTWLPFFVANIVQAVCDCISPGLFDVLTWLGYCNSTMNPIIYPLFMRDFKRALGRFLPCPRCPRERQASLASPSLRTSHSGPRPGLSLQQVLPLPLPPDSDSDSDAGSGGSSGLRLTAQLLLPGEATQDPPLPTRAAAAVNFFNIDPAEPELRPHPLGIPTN
T1 sequence (P34969 whole entry): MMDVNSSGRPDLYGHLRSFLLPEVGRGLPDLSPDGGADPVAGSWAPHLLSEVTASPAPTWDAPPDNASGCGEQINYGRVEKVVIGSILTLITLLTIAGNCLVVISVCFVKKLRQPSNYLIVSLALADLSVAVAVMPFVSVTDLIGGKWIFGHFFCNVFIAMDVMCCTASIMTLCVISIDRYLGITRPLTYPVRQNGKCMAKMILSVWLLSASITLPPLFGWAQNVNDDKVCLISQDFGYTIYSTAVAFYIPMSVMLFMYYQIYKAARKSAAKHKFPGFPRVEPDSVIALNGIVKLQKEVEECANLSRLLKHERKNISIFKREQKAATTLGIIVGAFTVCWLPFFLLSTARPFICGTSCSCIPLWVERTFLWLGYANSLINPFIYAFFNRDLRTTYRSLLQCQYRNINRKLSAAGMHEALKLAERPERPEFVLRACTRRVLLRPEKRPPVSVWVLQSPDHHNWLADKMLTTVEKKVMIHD
5-hydroxytryptamine receptor 2A (Homo sapiens), sequence (P28223 whole entry): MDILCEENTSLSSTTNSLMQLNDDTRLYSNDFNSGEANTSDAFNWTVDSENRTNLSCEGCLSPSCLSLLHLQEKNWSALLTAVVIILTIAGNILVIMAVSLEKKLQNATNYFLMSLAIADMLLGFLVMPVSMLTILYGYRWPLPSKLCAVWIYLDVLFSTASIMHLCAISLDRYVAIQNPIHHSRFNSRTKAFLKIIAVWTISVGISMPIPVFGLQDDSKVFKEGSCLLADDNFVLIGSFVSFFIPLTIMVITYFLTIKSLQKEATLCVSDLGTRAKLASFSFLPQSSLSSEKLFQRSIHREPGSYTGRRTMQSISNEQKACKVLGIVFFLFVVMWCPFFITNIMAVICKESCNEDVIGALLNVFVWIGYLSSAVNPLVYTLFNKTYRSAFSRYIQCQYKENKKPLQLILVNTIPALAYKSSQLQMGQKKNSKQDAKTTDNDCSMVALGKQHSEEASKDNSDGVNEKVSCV
5-hydroxytryptamine receptor 1D (Rattus norvegicus), sequence (P28565 whole entry): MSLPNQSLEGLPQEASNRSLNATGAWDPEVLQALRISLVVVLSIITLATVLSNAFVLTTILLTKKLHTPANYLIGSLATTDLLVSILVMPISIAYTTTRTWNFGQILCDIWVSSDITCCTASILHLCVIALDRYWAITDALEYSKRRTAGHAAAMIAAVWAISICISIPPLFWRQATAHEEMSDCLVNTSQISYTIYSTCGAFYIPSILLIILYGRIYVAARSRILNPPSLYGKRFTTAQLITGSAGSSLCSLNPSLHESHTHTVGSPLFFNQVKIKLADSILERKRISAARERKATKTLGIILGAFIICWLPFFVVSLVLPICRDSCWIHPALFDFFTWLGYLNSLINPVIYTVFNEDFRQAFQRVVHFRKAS

| Ki [1] [nM] | % serotonin response [13] [%] | Activity [17] | IC50 [18] [nM] | Compound | inhibition [2] [%] | inhibition [3] [%] | inhibition [4] [%] | inhibition [5] [%] | inhibition [6] [%] | inhibition [7] [%] | inhibition [8] [%] | inhibition [9] [%] | inhibition [10] [%] | inhibition [11] [%] | Ki [12] [nM] | Kb [14] [nM] | inhibition [15] [%] | inhibition [16] [%] |
| --- | --- | --- | --- | --- | --- | --- | --- | --- | --- | --- | --- | --- | --- | --- | --- | --- | --- | --- |
| 20 | 49 | – | – | CN(CCCN1CCN(c2ccccc2)CC1)c1cccc(O)c1 | 101 | 9 | 18 | 79 | 75 | 42 | 5 | -5 | 49 | 21 | 20 | – | – | – |
| – | – | – | – | CN1C[C@@H](NS(=O)(=O)N(C)C)C[C@@H]2c3cccc4c3c(cn4C)C[C@H]21 | – | – | – | – | – | – | – | – | – | – | – | 16 | – | – |
| 8.1 | – | – | – | CN(C(=O)CCCCCN1CCN(c2cccc3ccccc23)CC1)c1cccc(O)c1 | 99 | 69 | 100 | 99 | 101 | 98 | 6 | 16 | 70 | 71 | 8.1 | – | – | – |
| – | – | – | – | Oc1ccc2[nH]cc(CCN3CCN(c4ccc(-c5ccccc5)cc4)CC3)c2c1 | – | – | – | – | – | – | – | – | – | – | – | – | 32 | 10 |
| 30 | 39 | inactive | 540 | CN(CCCCN1CCN(c2ccccc2)CC1)c1cccc(O)c1 | – | – | – | – | – | – | – | – | – | – | – | 57 | – | – |
| – | – | – | – | CCCCN1CCN(CCc2c[nH]c3ccc(O)cc23)CC1 | – | – | – | – | – | – | – | – | – | – | – | – | – | -9 |
| – | – | – | – | Oc1ccc2[nH]cc(CCN3CCN(C4CCCC4)CC3)c2c1 | – | – | – | – | – | – | – | – | – | – | – | – | – | 1 |

| Compound | Ki [1] [nM] | % serotonin response [13] [%] | Activity [17] | IC50 [18] [nM] | inhibition [2] [%] | inhibition [3] [%] | inhibition [4] [%] | inhibition [5] [%] | inhibition [6] [%] | inhibition [7] [%] | inhibition [8] [%] | inhibition [9] [%] | inhibition [10] [%] | inhibition [11] [%] | Ki [12] [nM] | Kb [14] [nM] | inhibition [15] [%] | inhibition [16] [%] |
| --- | --- | --- | --- | --- | --- | --- | --- | --- | --- | --- | --- | --- | --- | --- | --- | --- | --- | --- |
| Oc1ccc2[nH]cc(CCN3CCN(c4cccc5ccccc45)CC3)c2c1 | 11.6 | – | – | – | 100 | 74 | 99 | 100 | 98 | 98 | 15 | 7 | 94 | 76 | 11.6 | – | – | – |
| Oc1ccc2[nH]cc(CCN3CCN(c4ccccc4)CC3)c2c1 | 63.1 | – | – | – | 95 | 11 | 60 | 97 | 98 | 66 | 1 | 17 | 56 | 18 | 63.1 | – | – | – |

Source: ChEMBL document CHEMBL3259775, “Towards the development of 5-HT₇ ligands combining serotonin-like and arylpiperazine moieties” (Eur J Med Chem, 2014)
